Reference: ChEMBL document CHEMBL1153240, “Microwave assisted synthesis and in vitro cytotoxicities of substituted (Z)-2-amino-5-(1-benzyl-1H-indol-3-yl)methylene-1-methyl-1H-imidazol-4(5H)-ones against human tumor cell lines” (2010)

What was measured:
Assay type in all cases: functional
UACC-257 = experiment: Cytotoxicity against human UACC257 cells
In short: (§1)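 NCI 60 human tumor cell line panel, five-dose dose-response study. Cytotoxic effect was plotted against log10 drug concentration for each cell line. GI50 is the molar concentration giving 50% reduction in net protein increase versus control cells. LC50 is the concentration lethal to 50% of cells.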

DU-145 = experiment: Cytotoxicity against human DU145 cells
In short: (§2)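 NCI 60-cell-line panel, five-dose response study. Effect is plotted against log10 drug concentration for each cell line. GI50 is the molar concentration giving a 50% reduction in net protein increase relative to control cells. LC50 is the concentration lethal to 50% of cells.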

IGROV-1 = experiment: Cytotoxicity against human IGROV1 cells; in short: as §2
SW-620 = experiment: Cytotoxicity against human SW620 cells; in short: as §1
NCI/ADR-RES = experiment: Cytotoxicity against human NCI/ADR-RES cells; in short: as §2
MCF7 = experiment: Cytotoxicity against human MCF7 cells; in short: as §2
OVCAR-3 = experiment: Cytotoxicity against human OVCAR-3 cells; in short: as §2
SR = experiment: Cytotoxicity against human SR cells; in short: as §2
SF-295 = experiment: Cytotoxicity against human SF295 cells; in short: as §2
HCT-116 = experiment: Cytotoxicity against human HCT116 cells; in short: as §2
SK-MEL-5 = experiment: Cytotoxicity against human SK-MEL-5 cells; in short: as §2
M14 = experiment: Cytotoxicity against human M14 cells; in short: as §2
Malme-3M = experiment: Cytotoxicity against human MALME-3M cells; in short: as §2
RXF 393 = experiment: Cytotoxicity against human RXF393 cells; in short: as §2
K562 = experiment: Cytotoxicity against human K562 cells; in short: as §2
MDA-MB-435 = experiment: Cytotoxicity against human MDA-MB-435 cells
In short: (§3)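 NCI 60-cell-line panel, five-concentration dose-response. Cytotoxic effect was plotted against log10 drug concentration for each line. GI50 is the molar concentration giving a 50% reduction in net protein increase relative to control cells. LC50 is the concentration lethal to 50% of cells. Both were read from the curves.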

[1] = Cytotoxicity against human Hs 578T cells; in short: as §2
NCI-H226 = experiment: Cytotoxicity against human NCI-H226 cells; in short: as §2
[2] = Cytotoxicity against human […] cells; in short: as §2
SF-268 = experiment: Cytotoxicity against human SF268 cells; in short: as §2
ACHN = experiment: Cytotoxicity against human ACHN cells; in short: as §2
UO-31 = experiment: Cytotoxicity against human UO31 cells; in short: as §1
NCI-H522 = experiment: Cytotoxicity against human NCI-H522 cells; in short: as §2
LOX IMVI = experiment: Cytotoxicity against human LOXIMVI cells; in short: as §2
786-0 = experiment: Cytotoxicity against human 786-0 cells; in short: as §2
HL-60 = experiment: Cytotoxicity against human HL60 cells; in short: as §2
SNB-75 = experiment: Cytotoxicity against human SNB75 cells; in short: as §2
T47D = experiment: Cytotoxicity against human T47D cells; in short: as §1
KM12 = experiment: Cytotoxicity against human KM12 cells; in short: as §2
HOP-92 = experiment: Cytotoxicity against human HOP92 cells; in short: as §2
OVCAR-5 = experiment: Cytotoxicity against human OVCAR5 cells; in short: as §2
NCI-H460 = experiment: Cytotoxicity against human NCI-H460 cells; in short: as §2
HCT-15 = experiment: Cytotoxicity against human HCT15 cells; in short: as §2
EKVX = experiment: Cytotoxicity against human EKVX cells; in short: as §2
HOP-62 = experiment: Cytotoxicity against human HOP62 cells; in short: as §2
BT-549 = experiment: Cytotoxicity against human BT549 cells; in short: as §2
SN12C = experiment: Cytotoxicity against human SN12C cells; in short: as §2
MDA-MB-231 = experiment: Cytotoxicity against human MDA-MB-231 cells; in short: as §2
CAKI-1 = experiment: Cytotoxicity against human Caki1 cells; in short: as §2
CCRF-CEM = experiment: Cytotoxicity against human CCRF-CEM cells; in short: as §2
SF-539 = experiment: Cytotoxicity against human SF539 cells; in short: as §2
MOLT-4 = experiment: Cytotoxicity against human MOLT4 cells; in short: as §2
TK-10 = experiment: Cytotoxicity against human TK10 cells; in short: as §1
SK-MEL-2 = experiment: Cytotoxicity against human SK-MEL-2 cells; in short: as §2
SK-OV-3 = experiment: Cytotoxicity against human SKOV3 cells; in short: as §2
HCC 2998 = experiment: Cytotoxicity against human HCC2998 cells; in short: as §2
NCI-H23 = experiment: Cytotoxicity against human NCI-H23 cells; in short: as §2
OVCAR-4 = experiment: Cytotoxicity against human OVCAR4 cells; in short: as §2
SNB-19 = experiment: Cytotoxicity against human SNB19 cells; in short: as §2
HT-29 = experiment: Cytotoxicity against human HT-29 cells; in short: as §3
PC-3 = experiment: Cytotoxicity against human PC3 cells; in short: as §2
A498 = experiment: Cytotoxicity against human A498 cells; in short: as §2
A549 = experiment: Cytotoxicity against human A549 cells; in short: as §2
MDA-MB-468 = experiment: Cytotoxicity against human MDA-MB-468 cells; in short: as §2
COLO 205 = experiment: Cytotoxicity against human COLO205 cells; in short: as §3
U-251 = experiment: Cytotoxicity against human U251 cells; in short: as §1
OVCAR-8 = experiment: Cytotoxicity against human OVCAR8 cells; in short: as §2
SK-MEL-28 = experiment: Cytotoxicity against human SK-MEL-28 cells; in short: as §2
NCI-H322M = experiment: Cytotoxicity against human NCI-H322M cells; in short: as §2
[3] = read-out: LC50 (the source's name)

COC(=O)c1ccc(Cn2cc(/C=C3/C(=O)N=C(N)N3C)c3ccccc32)cc1
GI50 (UACC-257): 17.9 µM
LC50 (UACC-257): > 100 µM
GI50 (DU-145): 2.25 µM
CC50 (DU-145; [3]): 14.8 µM
GI50 (IGROV-1): 5.91 µM
CC50 (IGROV-1; [3]): > 100 µM
GI50 (SW-620): 2.2 µM
CC50 (SW-620; [3]): > 100 µM
GI50 (NCI/ADR-RES): 9.46 µM
CC50 (NCI/ADR-RES; [3]): > 100 µM
GI50 (MCF7): 2.45 µM
CC50 (MCF7; [3]): 77.8 µM
GI50 (OVCAR-3): 2.29 µM
CC50 (OVCAR-3; [3]): 7.98 µM
GI50 (SR): 2.48 µM
CC50 (SR; [3]): > 100 µM
GI50 (SF-295): 2.36 µM
CC50 (SF-295; [3]): > 100 µM
GI50 (HCT-116): 1.79 µM
CC50 (HCT-116; [3]): 7.7 µM
GI50 (SK-MEL-5): 1.69 µM
LC50 (SK-MEL-5): 5.75 µM
GI50 (M14): 1.9 µM
LC50 (M14): 7.25 µM
GI50 (Malme-3M): 1.7 µM
CC50 (Malme-3M; [3]): 8.33 µM
GI50 (RXF 393): 1.95 µM
CC50 (RXF 393; [3]): 8.71 µM
GI50 (K562): 2.23 µM
CC50 (K562; [3]): > 100 µM
GI50 (MDA-MB-435): 1.93 µM
GI50 [1]: 2.17 µM
LC50 [1]: > 100 µM
GI50 (NCI-H226): 2.26 µM
LC50 (NCI-H226): > 100 µM
GI50 [2]: 3.25 µM
LC50 (concentration lethal to 50% of cells) [2]: > 100 µM
GI50 (SF-268): 2.56 µM
CC50 (SF-268; [3]): > 100 µM
GI50 (ACHN): 1.76 µM
CC50 (ACHN; [3]): 6.14 µM
GI50 (UO-31): 3.2 µM
CC50 (UO-31; [3]): > 100 µM
GI50 (NCI-H522): 1.93 µM
LC50 (NCI-H522): > 100 µM
GI50 (LOX IMVI): 1.89 µM
LC50 (LOX IMVI): 8.66 µM
GI50 (786-0): 1.75 µM
LC50 (786-0): 5.85 µM
GI50 (HL-60): 2.67 µM
LC50 (HL-60): > 100 µM
GI50 (SNB-75): 1.46 µM
LC50 (concentration lethal to 50% of cells) (SNB-75): 5.47 µM
GI50 (T47D): 1.5 µM
CC50 (T47D; [3]): 5.74 µM
GI50 (KM12): 3.18 µM
CC50 (KM12; [3]): > 100 µM
GI50 (HOP-92): 1.51 µM
CC50 (HOP-92; [3]): 7.75 µM
GI50 (OVCAR-5): 1.9 µM
CC50 (OVCAR-5; [3]): 18.5 µM
GI50 (NCI-H460): 2.55 µM
CC50 (NCI-H460; [3]): > 100 µM
GI50 (HCT-15): 2.27 µM
CC50 (HCT-15; [3]): > 100 µM
GI50 (EKVX): > 100 µM
CC50 (EKVX; [3]): > 100 µM
GI50 (HOP-62): 1.99 µM
CC50 (HOP-62; [3]): 33 µM
GI50 (BT-549): 1.73 µM
CC50 (BT-549; [3]): > 100 µM
GI50 (SN12C): 1.74 µM
CC50 (SN12C; [3]): 8.59 µM
GI50 (MDA-MB-231): 2.01 µM
LC50 (MDA-MB-231): 14.3 µM
GI50 (CAKI-1): 35.1 µM
GI50 (CCRF-CEM): 2.91 µM
CC50 (CCRF-CEM; [3]): > 100 µM
GI50 (SF-539): 1.54 µM
CC50 (SF-539; [3]): 5.56 µM
GI50 (MOLT-4): 2.42 µM
CC50 (MOLT-4; [3]): > 100 µM
GI50 (TK-10): 3.16 µM
CC50 (TK-10; [3]): > 100 µM
GI50 (SK-MEL-2): 2.7 µM
CC50 (SK-MEL-2; [3]): > 100 µM
GI50 (SK-OV-3): 1.98 µM
CC50 (SK-OV-3; [3]): 8.68 µM
GI50 (HCC 2998): 2.99 µM
CC50 (HCC 2998; [3]): 4.71 µM
GI50 (NCI-H23): 3.23 µM
LC50 (concentration lethal to 50% of cells) (NCI-H23): 58.8 µM
GI50 (OVCAR-4): 2.18 µM
CC50 (OVCAR-4; [3]): > 100 µM
GI50 (SNB-19): 2.39 µM
CC50 (SNB-19; [3]): 31 µM
GI50 (HT-29): 2.17 µM
GI50 (PC-3): 6.27 µM
CC50 (PC-3; [3]): > 100 µM
GI50 (A498): 14.1 µM
CC50 (A498; [3]): 53.2 µM
GI50 (A549): 5.05 µM
CC50 (A549; [3]): > 100 µM
GI50 (MDA-MB-468): 1.63 µM
LC50 (MDA-MB-468): 6.78 µM
GI50 (COLO 205): 1.91 µM
GI50 (U-251): 1.81 µM
CC50 (U-251; [3]): 7.72 µM
GI50 (OVCAR-8): 3.45 µM
CC50 (OVCAR-8; [3]): > 100 µM
GI50 (SK-MEL-28): 1.78 µM
CC50 (SK-MEL-28; [3]): 6.14 µM
GI50 (NCI-H322M): 2.56 µM
CC50 (NCI-H322M; [3]): > 100 µM
